# Measured values from ChEMBL document CHEMBL4706680, “Small-Molecule HSP27 Inhibitor Abolishes Androgen Receptors in Glioblastoma” (J Med Chem, 2021).
# Active and inactive are the calls of the source. No cut-off for these calls is given here.
# How the values were obtained:
# U-251 = experiment: Antiproliferative activity against human U-251 cells assessed as reduction in cell viability incubated for 48 hrs by MTT assay; assay type: functional, cell-based; details: U-251, 48 h
# Summary of the method: (§1)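 MTT assay; 3000 cells/well in RPMI 1640 or DMEM with 10% FBS, seeded 24 h, then exposed 48 h to a range of concentrations in DMSO (final ≤0.1%); vehicle controls. MTT 1 mg/mL for 2 h at 37 °C, dye dissolved in DMSO, absorbance 570 nm; eight replicates; IC50 by nonlinear regression.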
# A 172 = experiment: Antiproliferative activity against human A 172 cells assessed as reduction in cell viability incubated for 48 hrs by MTT assay; assay type: functional, cell-based; details: A 172, 48 h; summary of the method: as §1
# [1] = Toxicity in CD1 mouse assessed as acute pain at 80 mg/kg/day, ip administered thrice weekly and measured at day 10; assay type: organism-based; details: in vivo, 72 h, time 3 day
# Summary of the method: (§2)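 Male CD-1 mice, four per group, given 80 mg/kg in PBS IP three times weekly; vehicle DMSO. Mice were euthanized when toxicity signs appeared, otherwise at day 10. Body weight was recorded at first and last dosing days. Non-fasted cardiac blood was taken after euthanasia for an automated hematology analyzer.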
# [2] = Toxicity in CD1 mouse assessed as decrease in body weight at 80 mg/kg/day, ip administered thrice weekly and measured at day 10; assay type: organism-based; details: in vivo, 72 h, time 3 day; summary of the method: as §2
# [3] = Toxicity in CD1 mouse assessed as decrease in body weight at 80 mg/kg/day, ip administered thrice weekly and observed at day 5 to 7; assay type: organism-based; details: in vivo, 72 h, time 3 day; summary of the method: as §2
# [4] = molecular target: Heat shock protein beta-1 (Homo sapiens) (UniProt P04792); experiment: Inhibition of HSP27 (unknown origin) chaperone activity assessed as increase in DTT-induced insulin aggregation at 10 uM incubated for 5 mins in absence of alpha-crystallin followed by addition of DTT and measured for 2 hrs for every 3 mins by microplate reader analysis; details: time 125.0 min
# Heat shock protein beta-1 (Homo sapiens), sequence (P04792 whole entry): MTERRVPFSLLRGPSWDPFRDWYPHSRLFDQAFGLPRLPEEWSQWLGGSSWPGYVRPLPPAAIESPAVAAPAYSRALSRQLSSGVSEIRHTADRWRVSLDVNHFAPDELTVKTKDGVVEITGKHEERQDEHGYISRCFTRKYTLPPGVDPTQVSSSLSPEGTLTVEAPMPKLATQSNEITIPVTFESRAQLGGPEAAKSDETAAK
# Summary of the method: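 Insulin aggregation assay in PBS at 10 μM, 0.1% DMSO. Insulin stock 1 mg/mL with or without α-crystallin stock 5 mg/mL was preincubated 5 min at 37 °C. Aggregation was started with DTT (1 M stock). A400 was read every 3 min for 2 h; three independent experiments, each in triplicate.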
# [5] = molecular target: Heat shock protein beta-1 (Homo sapiens) (UniProt P04792); experiment: Inhibition of HSP27 in human U87 cells assessed as downregulation of androgen receptor by Western blot analysis; assay type: cell-based; details: dose 25-100 nM
# Summary of the method: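 Cells were treated in six-well plates (with or without MG132 where stated), then lysed in RIPA with protease inhibitors. 50 μg protein was run on 10% SDS-PAGE and transferred to PVDF. Membranes were blocked in 5% milk/TBS-T, probed with AR or AR-V7 antibodies overnight at 4 °C, and detected by chemiluminescence. Densitometry was used; n = 3.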
# Bos taurus = organism: Bos taurus; experiment: Inhibition of bovine brain tubulin polymerization measured every 1 min for 45 mins in presence of GTP by microplate reader analysis; details: dose 1-1000 nM
# Summary of the method: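 MAP-rich bovine brain tubulin, 2 mg/mL, in 80 mM PIPES pH 6.9, 2 mM MgCl2, 0.5 mM EGTA, 5% glycerol with a range of concentrations in DMSO at 37 °C. Polymerization was started with GTP (100 mM stock, 1 μL). A340 was read each minute for 45 min; three independent experiments, analysed at end reading.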
# T98G = experiment: Downregulation of NKX3.1 mRNA expression in human T98G cells at 25 nM incubated for 12 hrs by qRT-PCR analysis; assay type: functional, cell-based
# Summary of the method: (§3)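 T98G and U87 cells, 2 × 10^5 per well, adhered overnight and were treated at 25 nM for 12 h. RNA was extracted with RiboZol and DNase I-treated. AR, PSA and NKX3.1 were measured by real-time PCR, normalized to 18S by 2−ΔΔCt, three replicates per cDNA.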
# U-87MG ATCC = experiment: Downregulation of PSA mRNA expression in human U87 cells at 25 nM incubated for 12 hrs by qRT-PCR analysis; assay type: functional, cell-based; summary of the method: as §3
# [6] = molecular target: T1, Androgen receptor (Homo sapiens) (UniProt P10275); experiment: Inhibition of AR transcriptional activity in human U87 cells assessed as reduction in AR mRNA expression at 25 nM incubated for 12 hrs by qRT-PCR analysis; assay type: cell-based; summary of the method: as §3
# T1 sequence (whole entry): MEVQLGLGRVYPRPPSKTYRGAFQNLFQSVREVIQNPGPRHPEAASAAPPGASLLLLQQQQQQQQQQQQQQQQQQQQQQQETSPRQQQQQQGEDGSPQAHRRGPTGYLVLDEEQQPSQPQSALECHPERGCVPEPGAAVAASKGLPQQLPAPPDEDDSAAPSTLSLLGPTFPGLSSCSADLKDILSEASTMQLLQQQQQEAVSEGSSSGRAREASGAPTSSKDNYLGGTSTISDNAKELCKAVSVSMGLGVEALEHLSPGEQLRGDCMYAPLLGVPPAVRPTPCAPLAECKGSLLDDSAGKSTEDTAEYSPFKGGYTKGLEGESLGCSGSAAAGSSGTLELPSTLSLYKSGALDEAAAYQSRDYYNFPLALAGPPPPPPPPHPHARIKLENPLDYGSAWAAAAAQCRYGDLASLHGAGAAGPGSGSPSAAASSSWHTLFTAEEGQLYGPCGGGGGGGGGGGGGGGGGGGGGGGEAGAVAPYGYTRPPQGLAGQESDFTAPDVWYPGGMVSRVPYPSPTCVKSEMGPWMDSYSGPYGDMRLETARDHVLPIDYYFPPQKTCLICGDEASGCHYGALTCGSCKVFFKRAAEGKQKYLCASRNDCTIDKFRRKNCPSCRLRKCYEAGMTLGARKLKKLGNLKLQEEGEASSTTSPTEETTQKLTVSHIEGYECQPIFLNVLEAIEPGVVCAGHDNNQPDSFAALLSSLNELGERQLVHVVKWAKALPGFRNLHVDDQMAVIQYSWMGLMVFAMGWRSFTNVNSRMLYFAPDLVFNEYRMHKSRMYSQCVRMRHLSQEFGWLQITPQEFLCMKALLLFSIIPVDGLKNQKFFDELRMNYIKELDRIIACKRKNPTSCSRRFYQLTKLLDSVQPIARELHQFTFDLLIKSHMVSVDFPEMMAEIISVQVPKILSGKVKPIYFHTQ
# [7] = molecular target: T1, Androgen receptor (Homo sapiens); experiment: Inhibition of AR transcriptional activity in human T98G cells assessed as reduction in AR mRNA expression at 25 nM incubated for 12 hrs by qRT-PCR analysis; assay type: cell-based; summary of the method: as §3
# U-87 MG = experiment: Antitumor activity against human U87 cells xenografted in NCR nude mouse assessed as reduction in tumor size at 20 mg/kg, ip administered thrice weekly for 14 days by vernier caliper method; assay type: functional, organism-based; details: U-87MG ATCC, time 14.0 day
# Summary of the method: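 Male NCRNU nude mice, 5–6 weeks, 5 × 10^6 U87 cells in PBS injected subcutaneously into left and right flank (n = 4 mice, 8 tumors per group). Dosing began near 50 mm3: 20 mg/kg in PBS IP or oral, three times weekly for 14 days, vehicle DMSO. Calipers three times weekly, V = 2/3·d1·d2²; tumors weighed after CO2 euthanasia.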
smiles,measurement,setting,value
COc1ccc(C(=O)Nc2ccc(NS(C)(=O)=O)c(OCc3cc(OC)ccc3OC)c2)cc1,IC50,U-251,4 nM
same,IC50,A 172,6.24 nM
same,Activity,[1],Non-Toxic
same,Activity,[2],Non-Toxic
same,Activity,[3],Non-Toxic
same,inhibition,[4],inactive
same,inhibition,[5],Dose-dependent effect
same,inhibition,Bos taurus,Dose-dependent effect
same,inhibition,T98G,Active
same,inhibition,U-87MG ATCC,Active
same,inhibition,[6],Active
same,inhibition,[7],Active
same,Activity,U-87 MG,Active
